Activity calls are given as the source filed them.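 The calls were made as follows, unless noted: active = NADPH fluorescence slope more negative than the mean of all samples by about 3 SD, 99.7% confidence; inactive = the rest.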
Assays:
[1] = inhibitors of TNFa-induced NFkB p65 translocation, primary screen, imaging, HUVEC, MLSMR starter and 10KST1 sets (AID 438;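 active = inhibition above 20% together with a positive visual image hit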;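 also: compound added about 3h40 before a 20 min TNFalpha stimulation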;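 as to inhibition: signal is the nuclear over cytoplasmic p65 intensity ratio per well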); conditions: HUVEC TNFa-induced p65 nuclear translocation; cell count: measured here: nuclei count (cytotoxicity indicator), at 2.08 µM; inhibition: at 2 µM, stronger effect = higher value, 0% TNFa-plus-vehicle, 100% no-TNFa wells
[2] = inhibitors of E-selectin induction by TNFa, primary screen, imaging, HUVEC, immunofluorescence, MLSMR starter and 10KST1 sets (AID 487;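 active = visually confirmed hit in the image check and inhibition above 20%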;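 as to inhibition: signal is fraction of cell area covered by stained E-selectin grains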;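 as to nuclei count: 100% = median nuclei count of all wells on the same plate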); conditions: HUVEC TNFalpha-induced E-selectin immunofluorescence imaging, at 2 µM; inhibition: stronger effect = higher value; nuclei count: measured here: cell number, toxicity
[3] = DUSP6 inhibitors restoring Erk phosphorylation by chemical complementation, primary imaging in DUSP6-transfected HeLa (AID 609;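 active = compounds giving at least 50% inhibition in the cell-based MKP-3 phosphatase rescue imaging test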;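 as to inhibition: phospho-Erk level distribution per well compared with pooled transfected vehicle control wells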); conditions: HeLa MKP-3 transfected, phospho-Erk imaging KS statistic, at 10 µM, cells stimulated with TPA for 15 min
[4] = target: Dual specificity protein phosphatase 6 (Homo sapiens) (UniProt Q16828); assay: as above; conditions: HeLa MKP-3 transfected, phospho-Erk imaging KS statistic; at 10 µM; stronger effect = higher value; cells stimulated with TPA for 15 min
[5] = target: Voltage-gated potassium channel subunit beta-2 (Rattus norvegicus) (UniProt P62483); assay: KvBeta enzyme negative modulators, primary screen, biochemical, NADPH fluorescence (AID 622;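 active = fluorescence slope higher than the sample average by over 3 SD, cut at about -0.22 in these data, passing the limit was not always enough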;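 also: slope of raw intensity against log time taken from 70 to 1610 s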); conditions: recombinant KvBeta, 4-cyanobenzaldehyde reduction, at 10 µM, stronger effect = higher value
[6] = target: Voltage-gated potassium channel subunit beta-2 (Rattus norvegicus) (UniProt P62483); assay: KvBeta positive modulators, primary screen, biochemical, NADPH fluorescence (AID 623); conditions: Recombinant KvBeta, NADPH fluorescence decrease slope, 10 min; at 10 µM; stronger effect = lower value;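 also: fluorescence intensity change per second fitted from 20 to 320 s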
[7] = target: Muscarinic acetylcholine receptor M4 (Homo sapiens) (UniProt P08173); assay: compounds altering M4/GIRK thallium flux, either direction, primary screen, M4 allosteric agonist project, cell-based, HEK293 M4/GIRK, BTC-AM (AID 625;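 active = fluorescence slope after compound addition differing from the mean of all tested samples at 99.7% confidence, mostly higher but some lower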;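 also: thallium influx through GIRK channels coupled to M4 in HEK293 cells with BTC-AM dye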); conditions: at 10 µM, actives lie on both sides
Method in brief: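 Material: HEK293 cells with M4 receptor and GIRK channels; Times: cells overnight at 37 °C, BTC-AM loading 1 h, reads 2 min total; Technique: kinetic BTC-AM fluorescence sampled at 1 Hz, 10 s pre-addition baseline; Read-out basis: slope over 15–24 s of trace normalized to starting intensity; Controls: carbachol positive, DMSO negative.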

[8] = inhibitors of larval lipid processing in zebrafish, primary screen, whole organism, PED6 fluorescence, gall bladder and intestine (AID 686;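 active = a full or partial loss of lipid-probe fluorescence in the fish gall bladder, intestine or both, judged by eye; inactive = no fluorescence loss, or compound toxic to the fish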;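 also: larvae 5 to 7 days old with five fish per well; signal comes from phospholipase A2 cleavage of quenched PED6 carried via bile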); conditions: Zebrafish larvae PED6 lipid processing, fluorescence scoring; screened at 20 µM (by protocol)
Method in brief: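 Incubation: overnight exposure of larvae to compound plus PED6 / Test system: live zebrafish larvae aged 5-7 days, whole organism / Amount: 5 larvae per well / Read-out basis: visual per-well fluorescence inhibition score / Signal: visual fluorescence microscopy scoring of gall bladder, gut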

[9] = inhibitors of Chlamydomonas gravitaxis, primary screen, whole organism, Chlamydomonas reinhardtii, WT vs cilia-less mutant, absorbance, 96-well (AID 463189;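 active = inhibition at or above 50% relative to wild type and mutant plate controls; inactive = inhibition below 50%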;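 also: 0% = wild type cc124 cells in DMSO and 100% = ciliumless bld1 mutant cells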); conditions: OD600 absorbance, 2 days, at 10 µM, stronger effect = higher value
[10] = measured here: cell density z-score
[11] = measured here: nuclear c-Myc green intensity z-score
[12] = measured here: nuclear pErk red intensity z-score, stronger effect = higher value

Dual specificity protein phosphatase 6 (Homo sapiens), sequence (Q16828 whole entry, looked up): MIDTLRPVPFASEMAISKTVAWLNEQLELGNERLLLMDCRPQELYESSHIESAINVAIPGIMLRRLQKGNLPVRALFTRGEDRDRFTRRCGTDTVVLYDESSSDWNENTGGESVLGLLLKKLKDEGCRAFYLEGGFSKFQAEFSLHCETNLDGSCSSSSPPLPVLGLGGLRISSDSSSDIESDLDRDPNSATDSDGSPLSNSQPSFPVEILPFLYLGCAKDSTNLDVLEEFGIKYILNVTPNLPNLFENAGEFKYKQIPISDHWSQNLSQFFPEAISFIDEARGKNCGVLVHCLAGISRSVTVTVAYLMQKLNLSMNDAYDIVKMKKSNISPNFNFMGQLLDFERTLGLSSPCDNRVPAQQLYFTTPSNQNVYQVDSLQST
Muscarinic acetylcholine receptor M4 (Homo sapiens), sequence (P08173 whole entry, looked up): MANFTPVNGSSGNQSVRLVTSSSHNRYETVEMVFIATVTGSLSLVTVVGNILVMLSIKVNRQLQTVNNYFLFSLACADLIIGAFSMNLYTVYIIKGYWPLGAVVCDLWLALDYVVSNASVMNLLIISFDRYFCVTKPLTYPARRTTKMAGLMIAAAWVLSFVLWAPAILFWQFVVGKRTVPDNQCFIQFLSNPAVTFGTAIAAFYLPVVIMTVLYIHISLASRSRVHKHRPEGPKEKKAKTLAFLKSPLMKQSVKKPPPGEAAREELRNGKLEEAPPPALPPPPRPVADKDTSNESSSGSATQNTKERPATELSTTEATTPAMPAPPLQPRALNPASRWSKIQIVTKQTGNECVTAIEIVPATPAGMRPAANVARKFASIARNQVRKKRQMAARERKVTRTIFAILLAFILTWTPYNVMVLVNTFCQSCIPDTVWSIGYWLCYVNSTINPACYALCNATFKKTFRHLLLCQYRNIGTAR
Voltage-gated potassium channel subunit beta-2 (Rattus norvegicus), sequence (P62483 whole entry, looked up): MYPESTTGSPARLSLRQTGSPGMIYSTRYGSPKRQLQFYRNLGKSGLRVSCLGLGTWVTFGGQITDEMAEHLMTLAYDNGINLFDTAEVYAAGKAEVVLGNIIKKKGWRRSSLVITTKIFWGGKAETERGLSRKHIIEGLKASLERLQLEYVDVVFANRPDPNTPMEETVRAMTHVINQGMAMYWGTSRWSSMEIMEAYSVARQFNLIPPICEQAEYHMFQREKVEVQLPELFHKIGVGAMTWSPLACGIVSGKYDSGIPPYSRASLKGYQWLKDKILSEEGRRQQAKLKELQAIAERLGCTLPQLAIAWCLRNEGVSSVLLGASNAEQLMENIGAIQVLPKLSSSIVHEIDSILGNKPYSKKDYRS

| SMILES | cell count [1] | inhibition [1] | inhibition [2] | nuclei count [2] | z-score [3, 10] | z-score [3, 11] | z-score [3, 12] | inhibition [4] | fluorescence slope [5] | NADPH fluorescence slope [6] | fluorescence slope [7] | outcome [8] | inhibition [9] |
| --- | --- | --- | --- | --- | --- | --- | --- | --- | --- | --- | --- | --- | --- |
| Brc1ccc(-c2cnnc(N3CCCC3)n2)cc1 | 399 | -2.1% (inactive) | -57.7% (inactive) | 130% | -1.38 | 0.891 | -0.195 | -0.608% (inactive) | -0.415 (inactive) | -1.2e-05 (inactive) | 0.005 (inactive) | inactive | 42.9% (inactive) |
| COc1ccc(CC(=O)n2c(CC#N)nc3ccccc32)cc1OC | 598 | -10.9% (inactive) | -32.4% (inactive) | 112% | -0.393 | -2.03 | 0.813 | -0.233% (inactive) | -0.465 (inactive) | -3.6e-05 (inactive) | 0.00563 (inactive) | inactive | 9.22% (inactive) |
| O=C(COc1ccc(-c2nnc(N3CCCCC3)c3ccccc23)cc1)N1CCCCC1 | 373 | 1.4% (inactive) | -58.5% (inactive) | 89.7% | 0.333 | -0.404 | 1.13 | 5.65% (inactive) | -0.487 (inactive) | 2e-05 (inactive) | 0.00419 (inactive) | inactive | 34.6% (inactive) |
| CCOC(=O)C(C(=O)OCC)N(C#N)c1nc(SC)nc(N(C)C)n1 | 607 | -2.8% (inactive) | 42.8% (inactive) | 86.4% | -3.26 | 2.37 | 4.3 | 33.3% (inactive) | -0.457 (inactive) | -5e-05 (inactive) | 0.00538 (inactive) | inactive | -15.2% (inactive) |
| Cc1c(=O)n(OCc2c(F)cccc2F)c2ccccc2[n+]1[O-] | 542 | -10.8% (inactive) | -125% (inactive) | 163% | -0.166 | -0.624 | -0.0317 | 3.97% (inactive) | -0.406 (inactive) | -4.3e-05 (inactive) | 0.00531 (inactive) | inactive | -0.428% (inactive) |
| COCCCn1c2nc3ccccc3nc2c2c(=O)n(-c3ccccc3OC)c(C)nc21 | 671 | -8.6% (inactive) | -13.5% (inactive) | 185% | 0.714 | -0.748 | 0.0802 | 9.07% (inactive) | -0.442 (inactive) | -3.7e-05 (inactive) | 0.0072 (inactive) | inactive | 4.04% (inactive) |
| Cc1ccc(C(=O)C2=C(O)C(=O)N(CCN3CCOCC3)C2c2ccccn2)o1 (stereo not drawn) | 403 | 1.7% (inactive) | -75.7% (inactive) | 147% | -0.208 | -0.969 | -0.257 | -0.608% (inactive) | -0.474 (inactive) | -0.0001 (inactive) | 0.00402 (inactive) | inactive | -7.55% (inactive) |
| CN(C)CCNC(=O)C12CC3(C)CC(C)(CC(C)(C3)C1)C2 | 524 | -4.4% (inactive) | -34.6% (inactive) | 118% | -1.47 | 1.88 | -1.54 | -6.59% (inactive) | -0.465 (inactive) | -0.000122 (inactive) | 0.00507 (inactive) | inactive | -10.5% (inactive) |
| Cc1ccc(C2/C(=C(\O)c3ccc4c(c3)OCCO4)C(=O)C(=O)N2CCCN(C)C)o1 (stereo not drawn) | 360 | -5.9% (inactive) | 24.2% (inactive) | 113% | -1.73 | 0.575 | -0.16 | 14% (inactive) | -0.474 (inactive) | -8.1e-06 (inactive) | 0.00787 (inactive) | inactive | -17.7% (inactive) |
| O=C1CC(c2ccco2)CC(O)=C1C=NCCN1CCN(C2CC(=O)N(c3ccccc3)C2=O)CC1 (stereo not drawn) | 378 | -0.3% (inactive) | -133% (inactive) | 162% | -1.98 | 0.592 | 0.0438 | -4.78% (inactive) | -0.462 (inactive) | -6e-05 (inactive) | 0.00456 (inactive) | inactive | -7.38% (inactive) |
| O=C(O)C1CC(=O)N(Cc2cccs2)C1 (stereo not drawn) | 557 | -4.7% (inactive) | -73.2% (inactive) | 165% | 0.677 | 0.857 | -1.54 | 17.8% (inactive) | -0.404 (inactive) | -3e-05 (inactive) | 0.00636 (inactive) | inactive | -9.05% (inactive) |
| COc1ccc(OC)c(C2C(C(=O)c3sc(C)nc3C)=C(O)C(=O)N2CCN2CCOCC2)c1 (stereo not drawn) | 369 | 2.2% (inactive) | 35.1% (inactive) | 148% | -0.927 | -0.477 | 2.22 | -4.78% (inactive) | -0.46 (inactive) | -0.000134 (inactive) | 0.00498 (inactive) | inactive | 14.2% (inactive) |
| N#Cc1c(NCCCO)nc(-c2ccccc2)c2c1CCCC2 | 598 | -4.5% (inactive) | -60.9% (inactive) | 154% | -0.266 | 0.00477 | 1.17 | -0.233% (inactive) | -0.435 (inactive) | -0.000107 (inactive) | 0.00541 (inactive) | inactive | 0.512% (inactive) |
| OCCOCCNc1ncnc2c1cnn2-c1ccc(Cl)cc1 | 578 | -11.9% (inactive) | -74.5% (inactive) | 181% | 0.588 | -0.286 | 0.737 | -4.59% (inactive) | -0.308 (inactive) | -2.8e-05 (inactive) | 0.00585 (inactive) | inactive | 26.1% (inactive) |
| COC(=O)CSc1nnc(C)c(=O)[nH]1 | 609 | -15.3% (inactive) | -317% (inactive) | 138% | 0.155 | 1.52 | -3.1 | -7.86% (inactive) | -0.484 (inactive) | -7.4e-05 (inactive) | 0.00545 (inactive) | inactive | -3.96% (inactive) |
| COc1ccc(N2C(=O)C3C(C2=O)C2C=CC3C23CC3)c(OC)c1 (stereo not drawn) | 517 | -4.2% (inactive) | 41.1% (inactive) | 197% | 0.465 | -0.843 | 1.05 | 11.9% (inactive) | -0.422 (inactive) | -4.3e-05 (inactive) | 0.00475 (inactive) | inactive | 24.5% (inactive) |
| FC(F)(F)c1cccc(-n2cccc2/C=N/n2cnnc2)c1 | 415 | -3.1% (inactive) | 39.9% (inactive) | 140% | -1.39 | 0.953 | 1.88 | -0.608% (inactive) | -0.438 (inactive) | -0.00012 (inactive) | 0.00494 (inactive) | inactive | 13.6% (inactive) |
| CN(C)CCOC(=O)Cc1ccc(Cl)cc1 | 622 | -6.2% (inactive) | -90.8% (inactive) | 83.6% | 1.56 | -0.995 | -0.341 | 12.8% (inactive) | -0.539 (inactive) | -4.8e-05 (inactive) | 0.00854 (inactive) | inactive | 35.4% (inactive) |
| CC(=O)/C(C#N)=C1\NC(=O)C(Cc2ccccc2Cl)S1 (stereo not drawn) | 605 | -10.1% (inactive) | 31.2% (inactive) | 179% | 1.48 | -0.162 | -0.594 | 7.42% (inactive) | -0.416 (inactive) | -7e-05 (inactive) | 0.00568 (inactive) | inactive | 4.47% (inactive) |
| COc1cccc(NC(=O)C2CC(=O)n3cnnc3S2)c1 (stereo not drawn) | 518 | -3.8% (inactive) | 12.1% (inactive) | 177% | 0.777 | -1.1 | -0.46 | 35.7% (inactive) | -0.339 (inactive) | -2.8e-05 (inactive) | 0.00822 (inactive) | inactive | 40.5% (inactive) |
| Cc1ccc(-n2ncc3c(NCCCN4CCCC4=O)ncnc32)c(C)c1 | 563 | -12.5% (inactive) | -40.1% (inactive) | 134% | 0.612 | -0.125 | -2.3 | 13.4% (inactive) | -0.358 (inactive) | 1.3e-05 (inactive) | 0.00773 (inactive) | inactive | 0.102% (inactive) |
| COC(=O)NC(Nc1sc2c(c1C(N)=O)CCCC2)(C(=O)OC)C(F)(F)F (stereo not drawn) | 713 | 11.7% (inactive) | -59.3% (inactive) | 147% | 0.143 | -0.0847 | -0.638 | -11.4% (inactive) | -0.431 (inactive) | -7.5e-05 (inactive) | 0.00518 (inactive) | inactive | -3.75% (inactive) |
| O=C(Oc1cccnc1)c1ccco1 | 545 | -0.5% (inactive) | 2.1% (inactive) | 99% | -1.51 | 1.45 | 1.18 | -3.95% (inactive) | -0.449 (inactive) | -4.3e-05 (inactive) | 0.00414 (inactive) | inactive | -17% (inactive) |
| O=C1CC(NCc2ccncc2)C(=O)N1c1ccc(Cl)cc1 (stereo not drawn) | 479 | 2.2% (inactive) | -20.1% (inactive) | 150% | 0.96 | -0.274 | -0.794 | 2.71% (inactive) | -0.464 (inactive) | -3.3e-05 (inactive) | 0.00465 (inactive) | inactive | 25.9% (inactive) |
| CCN(CC)CCCN1C(=O)C(=O)/C(=C(/O)c2ccc3c(c2)CC(C)O3)C1c1cccnc1 (stereo not drawn) | 574 | -10.8% (inactive) | 68% (inactive) | 83.2% | -1.33 | 0.323 | 0.536 | 6.04% (inactive) | -0.502 (inactive) | -2.4e-05 (inactive) | 0.00627 (inactive) | inactive | 13.2% (inactive) |
| CC12CN3CC(=O)N4CC5(C)CN(CC(C)(C4)C5=O)C(=O)CN(C1)CC(C)(C3)C2=O | 523 | -11.2% (inactive) | -128% (inactive) | 144% | 0.984 | -0.638 | -0.379 | 1.42% (inactive) | -0.485 (inactive) | -0.000104 (inactive) | 0.00461 (inactive) | inactive | 6.7% (inactive) |

Reference: PubChem BioAssay
